What was measured:
[1] = Stability of compound in rat liver microsomes assessed as parent compound remaining at 1 uM measured at 10 mins in presence of NADPH; assay type: ADME, Microsome; conditions: for remaining at 10 min, 1 µM: liver microsomes, read-out: Stabilty
Method in brief: (§1)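 Test compound at 1 μM with human, mouse or rat liver microsomes (0.5 mg/ml protein) plus NADPH cofactor; final solvents 0.01% DMSO, 0.05% acetonitrile; percent parent remaining at 10 min. Verapamil, cerivastatin and warfarin as positive controls. SD given when multiple batches were tested.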

[2] = Stability of compound in human liver microsomes assessed as parent compound remaining at 1 uM measured at 10 mins in presence of NADPH; assay type: ADME, Microsome; conditions: for remaining at 10 min, 1 µM: liver microsomes, read-out: Stabilty; method in brief: as §1
[3] = Stability of compound in mouse liver microsomes assessed as parent compound remaining at 1 uM measured at 10 mins in presence of NADPH; assay type: ADME, Microsome; conditions: read-out: Stabilty; method in brief: as §1
[4] = biological target: T1, Sodium/glucose cotransporter 1 (Homo sapiens) (UniProt P13866); assay: Inhibition of human SGLT1 expressed in CHO cells assessed as reduction in [14C]-methyl-alpha -D-glucopyranoside accumulation at 0.3 uM relative to control; assay type: cell-based
T1 sequence (whole entry): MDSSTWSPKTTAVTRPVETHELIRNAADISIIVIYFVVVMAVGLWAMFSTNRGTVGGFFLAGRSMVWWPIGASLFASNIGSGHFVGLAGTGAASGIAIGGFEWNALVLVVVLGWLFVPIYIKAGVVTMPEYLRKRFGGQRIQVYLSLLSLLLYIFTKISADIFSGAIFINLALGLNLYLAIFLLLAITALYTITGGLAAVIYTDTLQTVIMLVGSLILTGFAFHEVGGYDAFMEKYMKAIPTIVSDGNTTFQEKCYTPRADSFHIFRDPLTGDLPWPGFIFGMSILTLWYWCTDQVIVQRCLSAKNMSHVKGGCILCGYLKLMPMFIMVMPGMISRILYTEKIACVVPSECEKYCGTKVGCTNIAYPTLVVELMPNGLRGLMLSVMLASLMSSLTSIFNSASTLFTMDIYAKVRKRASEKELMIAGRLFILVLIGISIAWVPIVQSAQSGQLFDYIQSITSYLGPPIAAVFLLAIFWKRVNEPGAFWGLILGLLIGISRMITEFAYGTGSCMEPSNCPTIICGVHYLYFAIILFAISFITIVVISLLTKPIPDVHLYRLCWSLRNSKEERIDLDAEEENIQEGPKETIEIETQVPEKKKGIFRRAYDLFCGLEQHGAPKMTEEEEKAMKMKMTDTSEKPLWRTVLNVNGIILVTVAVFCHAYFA
Method in brief: (§2)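 CHO cells expressing human SGLT1 or SGLT2; inhibition of [14C]methyl D-glucopyranoside (AMG) accumulation measured with test compound at 0.3 μM.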

[5] = biological target: T2, Sodium/glucose cotransporter 2 (Homo sapiens) (UniProt P31639); assay: Inhibition of human SGLT2 expressed in CHO cells assessed as reduction in [14C]-methyl-alpha -D-glucopyranoside accumulation at 0.3 uM relative to control; assay type: cell-based; method in brief: as §2
T2 sequence (whole entry): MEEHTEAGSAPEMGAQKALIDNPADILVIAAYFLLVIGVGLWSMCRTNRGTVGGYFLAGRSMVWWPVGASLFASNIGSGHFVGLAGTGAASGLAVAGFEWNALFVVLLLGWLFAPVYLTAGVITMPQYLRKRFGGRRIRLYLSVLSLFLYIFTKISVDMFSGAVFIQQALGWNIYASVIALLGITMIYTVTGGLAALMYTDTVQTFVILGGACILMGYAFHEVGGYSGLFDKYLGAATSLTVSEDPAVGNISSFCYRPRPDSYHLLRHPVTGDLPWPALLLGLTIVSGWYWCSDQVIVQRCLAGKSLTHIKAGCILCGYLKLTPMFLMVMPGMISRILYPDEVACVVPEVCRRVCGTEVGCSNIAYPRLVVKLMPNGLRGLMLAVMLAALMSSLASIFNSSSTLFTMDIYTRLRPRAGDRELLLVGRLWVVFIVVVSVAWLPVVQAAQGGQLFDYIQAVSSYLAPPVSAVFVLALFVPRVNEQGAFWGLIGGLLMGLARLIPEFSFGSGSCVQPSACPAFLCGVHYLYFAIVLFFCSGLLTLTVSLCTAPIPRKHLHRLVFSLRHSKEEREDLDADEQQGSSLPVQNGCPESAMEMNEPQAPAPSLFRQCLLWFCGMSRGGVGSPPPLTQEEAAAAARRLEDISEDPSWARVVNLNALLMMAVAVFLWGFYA

Rattus norvegicus [6] = assay: Hypoglycemic activity in overnight fasted Sprague-Dawley rat assessed as percent reduction in blood glucose AUC at 10 mg/kg, po measured after 4 hrs post glucose challenge by OGTT relative to control; assay type: functional; parameters: scale not given: the % may be the effect or the level left
Method in brief: (§3)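 Overnight-fasted SD rats dosed orally at 1 or 10 mg/kg in 0.5% Methocel (vehicle controls) 60 min before oral glucose challenge. […] N=8 per group; mean ± SEM; one-way ANOVA-Dunnett.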

[7] = Half life in human liver microsomes at 1 uM measured at 10 mins in presence of NADPH; assay type: ADME, Microsome
Rattus norvegicus [8] = assay: Hypoglycemic activity in overnight fasted Sprague-Dawley rat assessed as percent reduction in blood glucose AUC at 1 mg/kg, po measured after 4 hrs post glucose challenge by OGTT relative to control; assay type: functional; parameters: scale not given: the % may be the effect or the level left; method in brief: as §3
[9] = Volume of distribution at steady state in Sprague-Dawley rat at 2 mg/kg, iv or 10 mg/kg, po; assay type: ADME, organism-based; conditions: in vivo, read-out: Vdss
Method in brief: (§4)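 Male Sprague Dawley rats dosed 2 mg/kg IV (vehicle 20% HPbCD) or 10 mg/kg PO (vehicle 0.5% Methocel); pharmacokinetic parameters derived from plasma exposure.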

[10] = Cmax in Sprague-Dawley rat at 2 mg/kg, iv or 10 mg/kg, po; assay type: ADME, organism-based; parameters: dose 10 mg/kg; conditions: in vivo; method in brief: as §4
[11] = In vivo inhibition of SGLT2 in overnight fasted Sprague-Dawley rat assessed as amount of urinary glucose excretion assessed per 4 hrs at 10 mg/kg, po; assay type: functional; method in brief: as §3
[12] = Oral bioavailability in Sprague-Dawley rat at 10 mg/kg; assay type: ADME, organism-based; conditions: in vivo; method in brief: as §4
[13] = Clearance in Sprague-Dawley rat at 2 mg/kg, iv or 10 mg/kg, po; assay type: ADME, organism-based; conditions: in vivo; method in brief: as §4
[14] = AUC (0 to infinity) in Sprague-Dawley rat at 2 mg/kg, iv or 10 mg/kg, po; assay type: ADME, organism-based; parameters: dose 10 mg/kg; conditions: in vivo; method in brief: as §4
[15] = In vivo inhibition of SGLT1 in overnight fasted Sprague-Dawley rat assessed as amount of urinary glucose excretion assessed per 4 hrs at 1 mg/kg, po; assay type: functional; method in brief: as §3
[16] = Half life in Sprague-Dawley rat at 2 mg/kg, iv; assay type: ADME, organism-based; conditions: in vivo; method in brief: as §4
[17] = Tmax in Sprague-Dawley rat at 2 mg/kg, iv or 10 mg/kg, po; assay type: ADME, organism-based; conditions: in vivo; method in brief: as §4

Compound | remaining at 10 min, 1 µM [1] [%] | remaining at 10 min, 1 µM [2] [%] | remaining at 10 min, 1 µM [3] [%] | inhibition [4] [%] | inhibition [5] [%] | further results
COc1cc(O)c([C@@H]2O[C@H](CO)C(F)(F)[C@H](O)[C@H]2O)cc1Cc1ccc2c(c1)CCO2 | 70 | 100 | 91 | – | – | –
COc1cc(O)c([C@@H]2O[C@H](CO)C(F)(F)[C@H](O)[C@H]2O)cc1Cc1ccc2c(c1)OCCO2 | 26 | 99 | 97 | – | – | –
COc1cc(OC)c([C@@H]2O[C@H](CO)[C@@](C)(F)[C@H](O)[C@H]2O)cc1Cc1ccc2c(c1)OCCO2 | – | – | – | 25 | 59 | –
COc1cc(Cl)c(Cc2ccc3c(c2)OCCO3)cc1[C@@H]1O[C@H](CO)C(F)(F)[C@H](O)[C@H]1O | – | – | – | 37 | 78 | –
COc1cc(O)c([C@@H]2O[C@H](CO)[C@@](C)(F)[C@H](O)[C@H]2O)cc1Cc1ccc2c(c1)CCCO2 | – | – | – | 31 | 67 | –
OC[C@H]1O[C@@H](c2cc(Cc3cc4ccccc4s3)c(Cl)cc2O)[C@H](O)[C@@H](O)C1(F)F | 94 | – | 106 | – | – | Activity (Rattus norvegicus [6]): 41.4%; t1/2 [7]: > 3 h; Activity (Rattus norvegicus [8]): 16%; Vd [9]: 0.91 L/kg; Cmax [10]: 5240 ng/mL; Activity [11]: 0.005 g; bioavailability [12]: 46.8%; clearance [13]: 3.92 mL/min/kg; Stabilty ([2]; microsomes, 10 min, 1 µM): 120%; AUC(0-inf) [14]: 18600 ng·h/mL; Activity [15]: 0.001 g; half-life [16]: 3.71 h; Tmax [17]: 0.31 h
COc1cc(Cl)c(Cc2cc3ccccc3s2)cc1[C@@H]1O[C@H](CO)C(F)(F)[C@H](O)[C@H]1O | – | 65 | 37 | – | – | Stabilty ([1]; microsomes, 10 min, 1 µM): 123%
